Screens as filed in PubChem.
DYRK1A inh = blocks rat Dyrk1A kinase activity; ADP-Glo luminescence, NFATc1 peptide; Q63470; inhibition, % at 12.5 µM; AID 504441; 0.43% of 310,000 active;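 note: plate controls were vehicle with enzyme for no effect and no enzyme for full effect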
dFosB act-1 = activators of mouse delta FosB homodimer. P13346. 0.99% of 340,000 active. activation, % at 25 µM. AID 493131. purified delta FosB, TAMRA-CDK5 oligo fluorescence polarization; percent of positive-control signal above neutral wells;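 active = mean activation above about 17%, with every replicate also reaching it, limit read from the data, passing the limit was not always enough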
SR-BI HDL uptake = inhibitors of mouse SR-BI mediated HDL lipid uptake; 0.96% of 320,000 active; inhibition, % at 12.5 µM; ldlA[mSR-BI] CHO cells, DiI-HDL uptake fluorescence, 3 h;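 active = mean replicate inhibition of at least 70% and a set share of replicates each scoring 70 or more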;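 note: 0% = median of neutral control wells and 100% = median of positive control wells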
CDK5 p35 inh = CDK5/p35 (human) kinase inhibition; Recombinant CDK5/p35, ADP-Glo luminescence, 60 min; inhibition, % at 10 µM; 0.01% of 330,000 active; Q00535+Q15078;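 active = highest replicate inhibition of at least 50% and at least 75% of replicates reaching 50%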;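 note: plate controls were DMSO neutral control for no effect and GW8510 at 10 µM for full effect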
SR-BI DiI-HDL act = SR-BI HDL lipid transfer activation; AID 504775; CHO ldlA[mSR-BI] cells, DiI-HDL uptake fluorescence, 3 h; 100 = double the neutral-control signal; activation, % at 12.5 µM; 0.096% of 320,000 active;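 active = mean replicate activation of at least 60% and every replicate at or above 60%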;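 note: 0% = median plate neutral-control signal and 100% = twice that signal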
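system = CHO ldlA[mSR-BI] cells, LDL receptor-null, SR-BI overexpressing | medium = Ham's F12 with 0.5% BSA, HEPES 25 mM, pH 7.4 | probe or stimulus = DiI-HDL 10 µg/mL | compound dosing = single-point compound dose | incubation = compound exposure 3 h, 37 °C | technique = DiI fluorescence, bottom read | read-out = cell-associated DiI fluorescence as measure of HDL uptake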
NSD2 inh = NSD2 (human) methyltransferase inhibition; inhibition, % at 12.5 µM; AID 743445; NSD2 peptide methylation, AlphaScreen, 120 min; 0.54% of 310,000 active; O96028
Target sequence (O96028 whole entry, looked up): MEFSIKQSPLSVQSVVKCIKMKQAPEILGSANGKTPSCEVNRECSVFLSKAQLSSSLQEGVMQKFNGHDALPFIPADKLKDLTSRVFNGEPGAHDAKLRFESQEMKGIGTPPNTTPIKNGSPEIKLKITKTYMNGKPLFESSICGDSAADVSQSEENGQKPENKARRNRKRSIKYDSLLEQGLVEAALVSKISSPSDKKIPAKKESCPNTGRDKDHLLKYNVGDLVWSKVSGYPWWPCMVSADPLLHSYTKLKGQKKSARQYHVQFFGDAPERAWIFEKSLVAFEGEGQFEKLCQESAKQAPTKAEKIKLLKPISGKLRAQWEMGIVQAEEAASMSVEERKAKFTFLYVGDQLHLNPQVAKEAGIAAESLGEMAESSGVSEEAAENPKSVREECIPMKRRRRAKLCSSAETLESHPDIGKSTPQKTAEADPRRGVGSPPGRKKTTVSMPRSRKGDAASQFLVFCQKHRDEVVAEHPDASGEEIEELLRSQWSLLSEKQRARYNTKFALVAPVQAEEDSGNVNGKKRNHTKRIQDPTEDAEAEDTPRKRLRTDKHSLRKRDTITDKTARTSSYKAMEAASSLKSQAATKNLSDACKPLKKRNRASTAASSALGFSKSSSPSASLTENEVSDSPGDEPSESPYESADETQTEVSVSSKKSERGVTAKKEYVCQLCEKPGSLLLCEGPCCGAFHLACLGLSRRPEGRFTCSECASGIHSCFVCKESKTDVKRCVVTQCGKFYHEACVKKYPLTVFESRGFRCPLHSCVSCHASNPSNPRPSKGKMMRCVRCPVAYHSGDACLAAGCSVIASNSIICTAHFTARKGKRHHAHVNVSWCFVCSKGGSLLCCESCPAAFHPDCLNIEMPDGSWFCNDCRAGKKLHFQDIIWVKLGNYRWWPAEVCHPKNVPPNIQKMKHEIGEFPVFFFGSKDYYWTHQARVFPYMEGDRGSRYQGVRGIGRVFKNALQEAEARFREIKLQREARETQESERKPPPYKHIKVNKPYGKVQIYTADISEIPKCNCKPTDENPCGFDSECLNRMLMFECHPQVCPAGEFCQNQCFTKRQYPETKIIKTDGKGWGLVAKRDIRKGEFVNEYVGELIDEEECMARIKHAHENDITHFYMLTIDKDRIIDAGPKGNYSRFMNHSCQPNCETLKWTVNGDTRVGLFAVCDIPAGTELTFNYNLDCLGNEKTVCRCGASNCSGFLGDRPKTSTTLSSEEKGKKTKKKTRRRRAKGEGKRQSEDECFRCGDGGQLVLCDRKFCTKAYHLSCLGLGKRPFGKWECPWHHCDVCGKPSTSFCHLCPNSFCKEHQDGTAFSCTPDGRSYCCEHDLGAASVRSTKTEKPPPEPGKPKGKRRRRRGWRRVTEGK
dFosB act-2 = enhances mouse delta FosB homodimer binding to DNA | shares compounds with dFosB act-1 | purified delta FosB, TAMRA-CDK5 oligo fluorescence polarization; normalised: neutral wells 0, positive control 100 | activation, % at 24.9 µM | 2,400 tested, under 10 active | AID 588690;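 active = highest replicate activation at or above 34% and every replicate reaching that threshold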;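 note: higher polarization means more probe DNA bound by delta FosB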
* hit, by the source's call; u = inconclusive; x = no result shown. In the library only some 2.5% were active in any assay of this set; here they are far more common. Cut-off read from the data, not from the text of the source, unless noted: active = inhibition above about 50%; inactive = the rest.

SMILES | DYRK1A inh | dFosB act-1 | SR-BI HDL uptake | CDK5 p35 inh | SR-BI DiI-HDL act | NSD2 inh | dFosB act-2
CC(NC(=O)Nc1ccc(F)cc1)c1ccc2c(c1)OCO2 (stereo unspecified) | 0.9 | 7.6 | -3.0 | -0.7 | 3.0 | -5.4 | x
COc1cccc(NC(=O)Cc2csc(NC(=O)Nc3ccccc3OC)n2)c1 | 1.9 | -0.7 | 53.1 | -1.4 | -53.1 | -0.6 | x
O=C(NC1CCN(Cc2ccccc2)CC1)c1ccc(CS(=O)c2ccccc2Cl)o1 (stereo unspecified) | x | x | x | x | x | 1.4 | x
CC(=O)Nc1ccc2sc(NC(=O)CN3CCOCC3)nc2c1 | -6.9 | -2.9 | -18.5 | -0.3 | 18.5 | -0.3 | x
COc1cccc(C(C)(O)c2nc(-c3cc4ccccc4o3)cs2)c1 (stereo unspecified) | x | x | x | x | x | -2.0 | x
CCCN1CCCc2ccccc21 | -9.3 | -2.1 | 9.2 | -0.8 | -9.2 | 3.4 | x
Cc1ccc(C(=O)NCCNc2nc3cc(C)c(C)cc3cc2C)cc1 | 1.9 | 40.7* | -11.0 | 0.6 | 11.0 | -1.7 | 0.7
O=C(CSCc1nc2c(nnn2Cc2ccc(F)cc2)c(=O)[nH]1)Nc1c(Cl)cc(Cl)cc1Cl | x | 29.1* | -7.4 | -0.6 | 7.4 | -0.9 | -2.2
Cc1cccc(C(=O)Oc2ccc(/C=N/NC(=O)c3ccc(O)cc3)cc2)c1 | -1.2 | 34.1* | 19.7 | -0.7 | -19.7 | 0.8 | 0.9
Cc1ccc2occ(/C=N/NC(=O)c3ccc(O)cc3)c(=O)c2c1 | 2.8 | 52.2* | -19.2 | -1.1 | 19.2 | -5.5 | 1.8
COc1ccc(C2CCc3cc(OC)c(OC)cc3C2NC=O)cc1OC (stereo unspecified) | x | x | x | x | x | 0.0 | x
O=C(Nc1ccc(Cl)cc1Cl)NC1CCN(S(=O)(=O)c2ccc(F)cc2)CC1 | -3.3 | 55.0* | 15.2 | 0.4 | -15.2 | -1.7 | 0.6
Cc1c(Cl)cccc1NC(=O)Cn1cc(C(F)(F)F)cc(Cl)c1=O | 4.0 | 56.8* | 14.1 | 0.1 | -14.1 | -1.0 | 1.5
COc1ccc(-c2cc3c(=O)n(CC(=O)Nc4cccc(Cl)c4)ncn3n2)cc1 | x | 42.0* | -1.9 | x | 1.9 | 13.8 | 2.2
COc1ccc(CCNC(=O)c2nnn(CC(=O)Nc3ccc(C)cc3C)c2N)cc1OC | -1.0 | 52.8* | 46.6 | 2.8 | -46.6 | 0.3 | 6.0
O=C(CCc1ccccc1)Nc1nc2n(n1)C(c1ccc(Cl)cc1)CC(=O)N2 (stereo unspecified) | 1.3 | u | -20.9 | 2.0 | 20.9 | -0.8 | x
CC(C)NC(=O)CC(=O)N/N=C/c1c(F)cccc1Cl | -2.8 | 0.7 | -8.6 | -1.2 | 8.6 | -8.1 | x
CCc1ccc(Nc2n[n+](-c3ccccc3)c(-c3ccc(OC)c(Br)c3)s2)cc1 | 0.2 | -3.2 | 22.2 | 3.1 | -22.2 | x | x
O=C(C1CCC1)N1CCc2cc(S(=O)(=O)C3CCN(Cc4ccc(F)cc4)CC3)ccc21 | x | x | x | x | x | -1.2 | x
O=C(CSc1nc(C2CC2)nc2ccccc12)Nc1ccccc1Cl | 1.7 | 30.8* | 17.0 | 0.2 | -17.0 | 41.3 | 1.7
COc1ccc2nc(NC(=O)c3ccc4ncsc4c3)sc2c1 | 22.4 | 21.6* | 61.2 | 0.2 | -61.2 | x | 4.8
Cc1ccc(-n2c(Cc3cccs3)nnc2SCC(=O)Nc2ccc(OCc3ccccc3)cc2)cc1 | x | x | x | x | x | 0.6 | x
CCOc1ccc(NC(=O)NNC(=O)c2cc3ccccc3cc2O)cc1 | -1.9 | 38.8* | 81.3* | 1.1 | -81.3 | 2.0 | 0.3
COc1ccc(-c2cc3c(=O)n(CC(=O)NCc4ccc(F)cc4)ncn3n2)cc1 | -0.4 | 100.5* | 7.5 | 0.6 | -7.5 | x | u
Cc1ccccc1NC(=O)CSc1nc2scc(C)c2c(=O)[nH]1 | -0.4 | 27.5* | x | -1.9 | x | -5.5 | 3.0
Cc1ccc2nc(-c3ccc(NC(=O)CSc4ccccc4)cc3)[nH]c2c1 | -6.6 | 25.4* | 10.1 | 1.2 | -10.1 | -1.0 | 4.9
COc1ccc(S(=O)(=O)N2CCOCC2)cc1NC(=O)CSc1nnc2c(n1)[nH]c1ccccc12 | 0.8 | 14.2 | 11.5 | 0.7 | -11.5 | 10.4 | x
CCCn1nc([N+](=O)[O-])c(C(C#N)c2nc3ccccc3o2)c(Cl)c1=O (stereo unspecified) | 3.4 | 3.6 | 0.7 | 3.1 | -0.7 | 33.2 | x
